ChEMBL document CHEMBL2086252, “Syntheses and evaluation of anticonvulsant activity of novel branched alkyl carbamates” (J Med Chem, 2012)
Calls of active or inactive are those of the source. The rule behind the calls is not given here.

What was measured:
[1] = test system: Rattus norvegicus; assay: Neurotoxicity in pilocarpine-induced status epilepticus Sprague-Dawley albino rat model assessed as minimal motor impairment at 100 mg/kg, ip after 1 hr by rotarod test; type: toxicity, organism-based; design: dose 100 mg/kg, route intraperitoneal; settings: in vivo
[2] = test system: Mus musculus; assay: Anticonvulsant activity in albino CF1 mouse assessed as protection against maximal electroshock-induced seizures at 300 mg/kg, ip after 4 hrs; type: functional, organism-based; design: dose 300 mg/kg
Method in brief: (§1)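 Mice dosed ip at 30, 100 or 300 mg/kg, then tested 0.5 h and 4 h after administration in the MES or scMet test. Protection was recorded as animals protected over animals tested. Neurotoxicity was recorded as motor impairment or sedation, as animals affected over animals tested.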

[3] = test system: Rattus norvegicus; assay: Neurotoxicity in pilocarpine-induced status epilepticus Sprague-Dawley albino rat model assessed as minimal motor impairment at 100 mg/kg, ip after 4 hrs by rotarod test; type: toxicity, organism-based; design: dose 100 mg/kg, route intraperitoneal; settings: in vivo
[4] = test system: Rattus norvegicus; assay: Anticonvulsant activity in Sprague-Dawley albino rat assessed as protection against maximal electroshock-induced seizures at 30 mg/kg, po after 2 hrs; type: functional, organism-based; design: dose 30 mg/kg
Method in brief: (§2)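 Rats dosed orally. Anti-MES protection was scored as animals protected over animals tested at each time after dosing. Neurotoxicity was scored as motor impairment or sedation, as animals affected over animals tested.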

[5] = test system: Mus musculus; assay: Anticonvulsant activity in albino CF1 mouse assessed as protection against maximal electroshock-induced seizures at 30 mg/kg, ip after 0.5 hrs; type: functional, organism-based; design: dose 30 mg/kg; method in brief: as §1
[6] = test system: Rattus norvegicus; assay: Neurotoxicity in pilocarpine-induced status epilepticus Sprague-Dawley albino rat model assessed as minimal motor impairment at 300 mg/kg, ip after 0.25 hr by rotarod test; type: toxicity, organism-based; design: dose 300 mg/kg, route intraperitoneal; settings: in vivo
Method in brief: (§3)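 Rat pilocarpine status epilepticus model: test carbamate given at 0 or 30 min after the first observed Racine stage 3 motor seizure, which marks SE onset. Neurotoxicity was scored within the same model.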

[7] = test system: Mus musculus; assay: Anticonvulsant activity in albino CF1 mouse assessed as protection against subcutaneous metrazol-induced seizures at 300 mg/kg, ip after 4 hrs; type: functional, organism-based; design: dose 300 mg/kg; method in brief: as §1
[8] = test system: Mus musculus; assay: Anticonvulsant activity in albino CF1 mouse assessed as protection against subcutaneous metrazol-induced seizures at 30 mg/kg, ip after 0.5 hrs; type: functional, organism-based; design: dose 30 mg/kg; method in brief: as §1
[9] = test system: Rattus norvegicus; assay: Neurotoxicity in pilocarpine-induced status epilepticus Sprague-Dawley albino rat model assessed as minimal motor impairment at 100 mg/kg, ip after 2 hrs by rotarod test; type: toxicity, organism-based; design: dose 100 mg/kg, route intraperitoneal; settings: in vivo
[10] = test system: Mus musculus; assay: Neurotoxicity in albino CF1 mouse assessed as minimal motor impairment at 300 mg/kg, ip after 4 hrs by rotarod test; type: toxicity, organism-based; design: dose 300 mg/kg, route intraperitoneal; settings: in vivo; method in brief: as §1
[11] = test system: Rattus norvegicus; assay: Neurotoxicity in pilocarpine-induced status epilepticus Sprague-Dawley albino rat model assessed as minimal motor impairment at 300 mg/kg, ip after 0.5 hrs by rotarod test; type: toxicity, organism-based; design: dose 300 mg/kg, route intraperitoneal; settings: in vivo; method in brief: as §3
[12] = test system: Mus musculus; assay: Neurotoxicity in albino CF1 mouse assessed as minimal motor impairment at 30 mg/kg, ip after 4 hrs by rotarod test; type: toxicity, organism-based; design: dose 30 mg/kg, route intraperitoneal; settings: in vivo; method in brief: as §1
[13] = test system: Rattus norvegicus; assay: Neurotoxicity in pilocarpine-induced status epilepticus Sprague-Dawley albino rat model assessed as minimal motor impairment at 100 mg/kg, ip after 0.25 hr by rotarod test; type: toxicity, organism-based; design: dose 100 mg/kg, route intraperitoneal; settings: in vivo
[14] = test system: Mus musculus; assay: Anticonvulsant activity in albino CF1 mouse assessed as protection against maximal electroshock-induced seizures at 30 mg/kg, ip after 4 hrs; type: functional, organism-based; design: dose 30 mg/kg; method in brief: as §1
[15] = test system: Mus musculus; assay: Neurotoxicity in albino CF1 mouse assessed as minimal motor impairment at 100 mg/kg, ip after 0.5 hrs by rotarod test; type: toxicity, organism-based; design: dose 100 mg/kg, route intraperitoneal; settings: in vivo; method in brief: as §1
[16] = test system: Mus musculus; assay: Anticonvulsant activity in albino CF1 mouse assessed as protection against subcutaneous metrazol-induced seizures at 100 mg/kg, ip after 0.5 hrs; type: functional, organism-based; design: dose 100 mg/kg; method in brief: as §1
[17] = test system: Mus musculus; assay: Anticonvulsant activity in albino CF1 mouse assessed as protection against subcutaneous metrazol-induced seizures at 100 mg/kg, ip after 4 hrs; type: functional, organism-based; design: dose 100 mg/kg; method in brief: as §1
[18] = test system: Mus musculus; assay: Anticonvulsant activity in albino CF1 mouse assessed as protection against subcutaneous metrazol-induced seizures at 30 mg/kg, ip after 4 hrs; type: functional, organism-based; design: dose 30 mg/kg; method in brief: as §1
[19] = test system: Mus musculus; assay: Anticonvulsant activity in albino CF1 mouse assessed as protection against subcutaneous metrazol-induced seizures at 300 mg/kg, ip after 0.5 hrs; type: functional, organism-based; design: dose 300 mg/kg; method in brief: as §1
[20] = test system: Rattus norvegicus; assay: Neurotoxicity in pilocarpine-induced status epilepticus Sprague-Dawley albino rat model assessed as minimal motor impairment at 30 mg/kg, ip after 0.5 hrs by rotarod test; type: toxicity, organism-based; design: dose 30 mg/kg, route intraperitoneal; settings: in vivo; method in brief: as §3
[21] = test system: Rattus norvegicus; assay: Anticonvulsant activity in Sprague-Dawley albino rat assessed as protection against maximal electroshock-induced seizures at 30 mg/kg, po after 4 hrs; type: functional, organism-based; design: dose 30 mg/kg; method in brief: as §2
[22] = test system: Rattus norvegicus; assay: Neurotoxicity in pilocarpine-induced status epilepticus Sprague-Dawley albino rat model assessed as minimal motor impairment at 300 mg/kg, ip after 2 hrs by rotarod test; type: toxicity, organism-based; design: dose 300 mg/kg, route intraperitoneal; settings: in vivo; method in brief: as §3
[23] = test system: Rattus norvegicus; assay: Neurotoxicity in pilocarpine-induced status epilepticus Sprague-Dawley albino rat model assessed as minimal motor impairment at 30 mg/kg, ip after 0.25 hr by rotarod test; type: toxicity, organism-based; design: dose 30 mg/kg, route intraperitoneal; settings: in vivo; method in brief: as §3
[24] = test system: Rattus norvegicus; assay: Neurotoxicity in Sprague-Dawley albino rat assessed as minimal motor impairment at 30 mg/kg, po by rotarod test; type: toxicity, organism-based; design: dose 30 mg/kg, route oral; settings: in vivo; method in brief: as §2
[25] = test system: Rattus norvegicus; assay: Anticonvulsant activity in Sprague-Dawley albino rat assessed as protection against maximal electroshock-induced seizures at 30 mg/kg, po after 15 mins; type: functional, organism-based; design: dose 30 mg/kg; method in brief: as §2
[26] = test system: Rattus norvegicus; assay: Neurotoxicity in pilocarpine-induced status epilepticus Sprague-Dawley albino rat model assessed as minimal motor impairment at 30 mg/kg, ip after 2 hrs by rotarod test; type: toxicity, organism-based; design: dose 30 mg/kg, route intraperitoneal; settings: in vivo; method in brief: as §3
[27] = test system: Mus musculus; assay: Anticonvulsant activity in albino CF1 mouse assessed as protection against maximal electroshock-induced seizures at 100 mg/kg, ip after 4 hrs; type: functional, organism-based; design: dose 100 mg/kg; method in brief: as §1
[28] = test system: Rattus norvegicus; assay: Neurotoxicity in pilocarpine-induced status epilepticus Sprague-Dawley albino rat model assessed as minimal motor impairment at 30 mg/kg, ip after 1 hr by rotarod test; type: toxicity, organism-based; design: dose 30 mg/kg, route intraperitoneal; settings: in vivo; method in brief: as §3
[29] = test system: Rattus norvegicus; assay: Anticonvulsant activity in Sprague-Dawley albino rat assessed as protection against pilocarpine-induced status epilepticus at 65 mg/kg, ip; type: functional, organism-based; design: dose 65 mg/kg
Method in brief: (§4)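 Pilocarpine status epilepticus model in rats. Number and severity of convulsive seizures were observed behaviourally.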

[30] = test system: Rattus norvegicus; assay: Neurotoxicity in pilocarpine-induced status epilepticus Sprague-Dawley albino rat model assessed as minimal motor impairment at 30 mg/kg, ip after 4 hrs by rotarod test; type: toxicity, organism-based; design: dose 30 mg/kg, route intraperitoneal; settings: in vivo; method in brief: as §3
[31] = test system: Rattus norvegicus; assay: Neurotoxicity in pilocarpine-induced status epilepticus Sprague-Dawley albino rat model assessed as minimal motor impairment at 100 mg/kg, ip after 0.5 hrs by rotarod test; type: toxicity, organism-based; design: dose 100 mg/kg, route intraperitoneal; settings: in vivo
[32] = test system: Mus musculus; assay: Anticonvulsant activity in albino CF1 mouse assessed as protection against maximal electroshock-induced seizures at 100 mg/kg, ip after 0.5 hrs; type: functional, organism-based; design: dose 100 mg/kg; method in brief: as §1
[33] = test system: Rattus norvegicus; assay: Anticonvulsant activity in ip dosed Sprague-Dawley albino rat assessed as protection against pilocarpine-induced status epilepticus after 0.5 hrs; type: functional; method in brief: as §4
[34] = test system: Rattus norvegicus; assay: Neurotoxicity in pilocarpine-induced status epilepticus Sprague-Dawley albino rat model assessed as minimal motor impairment at 300 mg/kg, ip after 1 hr by rotarod test; type: toxicity, organism-based; design: dose 300 mg/kg, route intraperitoneal; settings: in vivo; method in brief: as §3
[35] = test system: Mus musculus; assay: Neurotoxicity in albino CF1 mouse assessed as minimal motor impairment at 100 mg/kg, ip after 4 hrs by rotarod test; type: toxicity, organism-based; design: dose 100 mg/kg, route intraperitoneal; settings: in vivo; method in brief: as §1
[36] = test system: Mus musculus; assay: Neurotoxicity in albino CF1 mouse assessed as minimal motor impairment at 300 mg/kg, ip after 0.5 hrs by rotarod test; type: toxicity, organism-based; design: dose 300 mg/kg, route intraperitoneal; settings: in vivo; method in brief: as §1
[37] = test system: Rattus norvegicus; assay: Neurotoxicity in pilocarpine-induced status epilepticus Sprague-Dawley albino rat model assessed as minimal motor impairment at 300 mg/kg, ip after 4 hrs by rotarod test; type: toxicity, organism-based; design: dose 300 mg/kg, route intraperitoneal; settings: in vivo; method in brief: as §3
[38] = test system: Mus musculus; assay: Neurotoxicity in albino CF1 mouse assessed as minimal motor impairment at 30 mg/kg, ip after 0.5 hrs by rotarod test; type: toxicity, organism-based; design: dose 30 mg/kg, route intraperitoneal; settings: in vivo; method in brief: as §1
[39] = test system: Rattus norvegicus; assay: Neurotoxicity in pilocarpine-induced status epilepticus Sprague-Dawley albino rat model assessed as minimal motor impairment at 65 mg/kg, ip after 0.5 hrs by rotarod test; type: toxicity, organism-based; design: dose 65 mg/kg, route intraperitoneal; settings: in vivo; method in brief: as §3
[40] = test system: Mus musculus; assay: Anticonvulsant activity in albino CF1 mouse assessed as protection against maximal electroshock-induced seizures at 300 mg/kg, ip after 0.5 hrs; type: functional, organism-based; design: dose 300 mg/kg; method in brief: as §1

## CCCC(COC(N)=O)C(C)C (racemic)
[1]
  Activity: Toxic
[2]
  Activity: inactive
[3]
  Activity: Non-toxic
[4]
  Activity: inactive
[5]
  Activity: inactive
[6]
  Activity: Toxic
[7]
  Activity: inactive
[8]
  Activity: inactive
[9]
  Activity: Non-toxic
[10]
  Activity: Non-toxic
[11]
  Activity: Toxic
[12]
  Activity: Non-toxic
[13]
  Activity: Toxic
[14]
  Activity: inactive
[15]
  Activity: Non-toxic
[16]
  Activity: inactive
[17]
  Activity: inactive
[18]
  Activity: inactive
[19]
  Activity: Active
[20]
  Activity: Non-toxic
[21]
  Activity: inactive
[22]
  Activity: Toxic
[23]
  Activity: Non-toxic
[24]
  Activity: Non-toxic
[25]
  Activity: inactive
[26]
  Activity: Non-toxic
[27]
  Activity: inactive
[28]
  Activity: Non-toxic
[29]
  Activity: Active
[30]
  Activity: Non-toxic
[31]
  Activity: Toxic
[32]
  Activity: Active
[33]
  ED50: 107 mg/kg
  ED97: 151 mg/kg
[34]
  Activity: Toxic
[35]
  Activity: Non-toxic
[36]
  Activity: Toxic
[37]
  Activity: Toxic
[38]
  Activity: Non-toxic
[39]
  Activity: Non-toxic
[40]
  Activity: Active
